Legend:
[1] = test system: Entamoeba histolytica; experiment: Antiamnesic activity against Entamoeba histolytica HM-1:IMSS after 72 hrs by trypan blue exclusion assay; format: functional, organism-based
How it was run: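 Microdilution in TYIS-33 medium, trophozoites counted by haemocytometer with trypan blue viability check, 1.7 × 10⁴ organisms/well. Plates gassed with N₂ 10 min, 37 °C for 72 h. Washed with 0.9% NaCl, methanol-fixed, eosin-stained, dye released with 0.1 N NaOH, OD 490 nm. % inhibition vs log dose, IC50 by linear regression. Metronidazole standard. Three independent experiments.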

[2] = Cytotoxicity against HEK cells after 44 hrs by MTT assay; format: cell-based; settings: Homo sapiens, HEK293, 44 h
How it was run: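 Transformed human kidney epithelial (Graham) cells kept at 37 °C in 5% CO₂. Trypsinized cells at 0.5 million cells/ml plated with compounds for 44 h, then 2 mM MTT for a further 4 h. Formazan dissolved in DMSO, absorbance 540 nm with 690 nm reference, % viability vs controls. Three independent experiments.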

[3] = Safety index, ratio of IC50 for HEK cells to IC50 for Entamoeba histolytica HM-1:IMSS; format: toxicity, cell-based, HEK293; settings: human, HEK cells (versus Entamoeba histolytica HM-1:IMSS); read-out: Ratio IC50
[4] = in the assay text read “Antiamoebic” for “Antiamnesic”

SMILES	IC50 [1] [nM]	IC50 [2] [nM]	selectivity ratio [3]	IC50 [1, 4] [nM]
Clc1ccc(C2ON=C(c3ccccc3Cl)O2)cc1 (stereo unspecified)	510	> 100000	> 196	–
CC1(c2ccccn2)ON=C(c2ccc(Cl)cc2)O1 (stereo unspecified)	1580	> 100000	> 63.3	–
CCc1ccc(C2ON=C(c3cccc(Cl)c3)O2)cc1 (stereo unspecified)	–	> 100000	> 55.5	> 1800
CCc1ccc(C2ON=C(c3ccccc3Cl)O2)cc1 (stereo unspecified)	> 1800	> 100000	> 55.5	–
CC1(c2cccc(Br)c2)ON=C(c2ccccc2Cl)O1 (stereo unspecified)	> 1800	> 100000	> 55.5	–
Clc1ccc(C2ON=C(c3ccccc3Cl)O2)cc1Cl (stereo unspecified)	810	> 100000	> 124	–
CCC1(c2cccc(Br)c2)ON=C(c2ccccc2Cl)O1 (stereo unspecified)	> 1800	> 100000	> 55.5	–
Clc1cccc(C2=NOC(c3cccc(Cl)c3)O2)c1 (stereo unspecified)	–	> 100000	> 110	910
CC1(c2ccc(Cl)cc2)ON=C(c2ccc(Cl)cc2)O1 (stereo unspecified)	> 1800	> 100000	> 55.5	–
Clc1ccc(C2=NOC(c3ccc(Cl)c(Cl)c3)O2)cc1 (stereo unspecified)	–	> 100000	> 88.5	1130
Clc1cccc(C2=NOC(c3ccccc3Cl)O2)c1 (stereo unspecified)	–	> 100000	> 161	620
CCC1(c2cccc(Br)c2)ON=C(c2ccc(Cl)cc2)O1 (stereo unspecified)	> 1800	> 100000	> 55.5	–
Cc1ccc(C2ON=C(c3ccc(Cl)cc3)O2)cc1 (stereo unspecified)	> 1800	> 100000	> 55.5	–
Clc1cccc(C2ON=C(c3ccccc3Cl)O2)c1 (stereo unspecified)	720	> 100000	> 139	–
CC1(c2cccc(Br)c2)ON=C(c2ccc(Cl)cc2)O1 (stereo unspecified)	> 1800	> 100000	> 55.5	–
Cc1ccc(C2ON=C(c3ccccc3Cl)O2)cc1 (stereo unspecified)	> 1800	> 100000	> 55.5	–
Clc1ccc(C2=NOC(c3ccccc3Cl)O2)cc1 (stereo unspecified)	480	> 100000	> 208	–

SMILES	IC50 [1] [nM]	IC50 [2] [nM]	selectivity ratio [3]	IC50 [1, 4] [nM]
CCc1ccc(C2ON=C(c3ccc(Cl)cc3)O2)cc1 (stereo unspecified)	> 1800	> 100000	> 55.5	–
CC1(c2ccccn2)ON=C(c2ccccc2Cl)O1 (stereo unspecified)	1620	> 100000	> 61.7	–
CCC1(c2cccc(Cl)c2)ON=C(c2ccccc2Cl)O1 (stereo unspecified)	> 1800	> 100000	> 55.5	–
Clc1ccc(C2=NOC(c3ccc(Cl)cc3)O2)cc1 (stereo unspecified)	–	> 100000	> 189	530
CCC1(c2cccc(Cl)c2)ON=C(c2cccc(Cl)c2)O1 (stereo unspecified)	> 1800	> 100000	> 55.5	–
Clc1ccccc1C1=NOC(c2ccccc2Cl)O1 (stereo unspecified)	410	> 100000	> 244	–
CC1(c2ccc(Cl)cc2)ON=C(c2cccc(Cl)c2)O1 (stereo unspecified)	–	> 100000	> 55.5	> 1800
Clc1ccc(C2=NOC(c3cccc(Cl)c3)O2)cc1 (stereo unspecified)	–	> 100000	> 116	860
Clc1cccc(C2=NOC(c3ccc(Cl)c(Cl)c3)O2)c1 (stereo unspecified)	1210	> 100000	> 82.6	–
CC1(c2ccc(Cl)cc2)ON=C(c2ccccc2Cl)O1 (stereo unspecified)	> 1800	> 100000	> 55.5	–
CC1(c2cccc(Br)c2)ON=C(c2cccc(Cl)c2)O1 (stereo unspecified)	> 1800	> 100000	> 55.5	–
CCC1(c2cccc(Br)c2)ON=C(c2cccc(Cl)c2)O1 (stereo unspecified)	> 1800	> 100000	> 55.5	–
Clc1ccc(C2ON=C(c3cccc(Cl)c3)O2)cc1 (stereo unspecified)	–	> 100000	> 141	710
Cc1ccc(C2ON=C(c3cccc(Cl)c3)O2)cc1 (stereo unspecified)	–	> 100000	> 55.5	> 1800
CC1(c2ccccn2)ON=C(c2cccc(Cl)c2)O1 (stereo unspecified)	1730	> 100000	> 57.8	–
Cc1ncc([N+](=O)[O-])n1CCO [METRONIDAZOLE]	–	> 100000	> 55.5	–
CCC1(c2cccc(Cl)c2)ON=C(c2ccc(Cl)cc2)O1 (stereo unspecified)	> 1800	> 100000	> 55.5	–
